Test results as given in ChEMBL document CHEMBL4699429, “Novel 1,3,4-thiadiazole compounds as potential MAO-A inhibitors - design, synthesis, biological evaluation and molecular modelling” (RSC Med Chem, 2020).

How the values were obtained:
[1] = target: T1, Amine oxidase [flavin-containing] A (Homo sapiens, UniProt P21397); assay: Inhibition of human recombinant MAO-A at 1 uM using tyramine as substrate preincubated with enzyme for 30 mins followed by incubation with substrate for 30 mins by Amplex Red reagent based fluorometric method relative to control; details: 0.5 h, time 60 min
T1 sequence (P21397 whole entry): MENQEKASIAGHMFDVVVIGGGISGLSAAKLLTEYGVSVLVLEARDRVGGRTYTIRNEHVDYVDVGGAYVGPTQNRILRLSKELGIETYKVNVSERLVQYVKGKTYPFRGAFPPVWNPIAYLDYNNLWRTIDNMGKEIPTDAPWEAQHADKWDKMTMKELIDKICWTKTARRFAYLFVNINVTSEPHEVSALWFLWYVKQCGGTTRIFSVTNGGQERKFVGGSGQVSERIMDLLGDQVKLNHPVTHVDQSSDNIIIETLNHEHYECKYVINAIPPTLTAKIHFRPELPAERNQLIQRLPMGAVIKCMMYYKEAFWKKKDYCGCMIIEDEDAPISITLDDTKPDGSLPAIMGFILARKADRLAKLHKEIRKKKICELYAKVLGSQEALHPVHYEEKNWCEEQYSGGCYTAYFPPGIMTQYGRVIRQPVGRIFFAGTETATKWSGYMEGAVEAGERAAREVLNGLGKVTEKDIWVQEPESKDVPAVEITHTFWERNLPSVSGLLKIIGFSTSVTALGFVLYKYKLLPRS
Method in brief: (§1)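 Recombinant hMAO-A at 0.5 U/mL in phosphate buffer. Inhibitors are dissolved in 2% DMSO and preincubated with enzyme at 37 °C for 30 min. The working solution is then added: horseradish peroxidase, Amplex (Ampliflu) red and tyramine. Fluorescence (Ex/Em 535/587 nm) is read at 5-min intervals over 30 min at 37 °C. Controls use 2% DMSO. Background without enzyme is subtracted. Peroxidase interference is checked with H2O2.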

[2] = target: T1, Amine oxidase [flavin-containing] A; assay: Inhibition of human recombinant MAO-A at 1 mM using tyramine as substrate preincubated with enzyme for 30 mins followed by incubation with substrate for 30 mins by Amplex Red reagent based fluorometric method relative to control; details: 0.5 h, time 60 min; method in brief: as §1
[3] = target: T1, Amine oxidase [flavin-containing] A; assay: Inhibition of human recombinant MAO-A at 0.1 uM using tyramine as substrate preincubated with enzyme for 30 mins followed by incubation with substrate for 30 mins by Amplex Red reagent based fluorometric method relative to control; details: 0.5 h, time 60 min; method in brief: as §1
[4] = target: T1, Amine oxidase [flavin-containing] A; assay: Inhibition of human recombinant MAO-A at 10 uM using tyramine as substrate preincubated with enzyme for 30 mins followed by incubation with substrate for 30 mins by Amplex Red reagent based fluorometric method relative to control; details: 0.5 h, time 60 min; method in brief: as §1
[5] = target: T1, Amine oxidase [flavin-containing] A; assay: Inhibition of human recombinant MAO-A at 0.01 uM using tyramine as substrate preincubated with enzyme for 30 mins followed by incubation with substrate for 30 mins by Amplex Red reagent based fluorometric method relative to control; details: 0.5 h, time 60 min; method in brief: as §1
[6] = target: T1, Amine oxidase [flavin-containing] A; assay: Inhibition of human recombinant MAO-A at 0.01 nM using tyramine as substrate preincubated with enzyme for 30 mins followed by incubation with substrate for 30 mins by Amplex Red reagent based fluorometric method relative to control; details: 0.5 h, time 60 min; method in brief: as §1
[7] = target: T1, Amine oxidase [flavin-containing] A; assay: Inhibition of human recombinant MAO-A using tyramine as substrate preincubated with enzyme for 30 mins followed by incubation with substrate for 30 mins by Amplex Red reagent based fluorometric method
Method in brief: as §1, with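 “tyramine.” for “tyramine. Fluorescence (Ex/Em 535/587 nm) is read at 5-min intervals over 30 min at 37 °C.”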

[8] = target: T2, Amine oxidase [flavin-containing] B (Homo sapiens, UniProt P27338); assay: Inhibition of human recombinant MAO-B at 1 mM using tyramine as substrate preincubated with enzyme for 30 mins followed by incubation with substrate for 30 mins by Amplex Red reagent based fluorometric method relative to control; details: 0.5 h, read-out: INH
T2 sequence (P27338 whole entry): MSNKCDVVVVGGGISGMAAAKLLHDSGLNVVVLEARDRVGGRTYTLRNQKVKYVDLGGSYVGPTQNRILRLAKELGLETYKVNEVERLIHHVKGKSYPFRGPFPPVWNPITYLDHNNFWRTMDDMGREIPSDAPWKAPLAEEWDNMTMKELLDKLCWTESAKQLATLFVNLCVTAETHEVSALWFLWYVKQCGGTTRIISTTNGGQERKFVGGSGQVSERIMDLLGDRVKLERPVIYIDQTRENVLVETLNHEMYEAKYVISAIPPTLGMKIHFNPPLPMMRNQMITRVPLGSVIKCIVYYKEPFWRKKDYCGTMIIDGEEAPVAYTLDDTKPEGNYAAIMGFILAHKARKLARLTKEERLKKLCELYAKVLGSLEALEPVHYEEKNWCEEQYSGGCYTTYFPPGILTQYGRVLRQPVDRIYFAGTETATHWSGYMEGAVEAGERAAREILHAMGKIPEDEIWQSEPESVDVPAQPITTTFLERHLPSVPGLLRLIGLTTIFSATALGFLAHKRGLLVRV

[9] = target: T2, Amine oxidase [flavin-containing] B; assay: Inhibition of human recombinant MAO-B at 100 uM using tyramine as substrate preincubated with enzyme for 30 mins followed by incubation with substrate for 30 mins by Amplex Red reagent based fluorometric method relative to control; details: 0.5 h, read-out: INH
[10] = target: T1, Amine oxidase [flavin-containing] A; assay: Inhibition of human recombinant MAO-A at 0.1 nM using tyramine as substrate preincubated with enzyme for 30 mins followed by incubation with substrate for 30 mins by Amplex Red reagent based fluorometric method relative to control; details: 0.5 h, time 60 min; method in brief: as §1
[11] = target: T1, Amine oxidase [flavin-containing] A; assay: Inhibition of human recombinant MAO-A at 100 uM using tyramine as substrate preincubated with enzyme for 30 mins followed by incubation with substrate for 30 mins by Amplex Red reagent based fluorometric method relative to control; details: 0.5 h, time 60 min; method in brief: as §1
[12] = target: T1, Amine oxidase [flavin-containing] A; assay: Inhibition of human recombinant MAO-A at 1 nM using tyramine as substrate preincubated with enzyme for 30 mins followed by incubation with substrate for 30 mins by Amplex Red reagent based fluorometric method relative to control; details: 0.5 h, time 60 min; method in brief: as §1
[13] = target: T1, Amine oxidase [flavin-containing] A; assay: Inhibition of human recombinant MAO-A assessed as enzyme residual activity using tyramine as substrate at 4XIC50 incubated with enzyme for 15 mins followed by substrate addition by Amplex Red reagent based fluorometric method relative to control; details: 0.25 h
Method in brief: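 Recombinant hMAO-A (1 U mL⁻¹) preincubated with inhibitor for 15 min at 37 °C in 0.05 M potassium phosphate, pH 7.4, with 5% sucrose and 1% DMSO. The mixture was dialysed 24 h at 4 °C (12 000 Da cut-off) against 100 mM potassium phosphate, pH 7.4, 5% sucrose, with two buffer changes. Residual activity was then measured in triplicate and reported as mean ± SEM.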

[14] = target: T1, Amine oxidase [flavin-containing] A; assay: Competitive inhibition of human recombinant MAO-A using tyramine as substrate preincubated with enzyme for 30 mins followed by substrate addition and measured for 30 mins by Lineweaver-burk plot analysis

SMILES | inhibition at 1 µM [1] | inhibition at 1000 µM [2] | inhibition at 0.1 µM [3] | inhibition at 10 µM [4] | inhibition at 0.01 µM [5] | inhibition at 10 pM [6] | IC50 [7] | inhibition at 1000 µM [8] | inhibition at 100 µM [9] | inhibition at 0.0001 µM [10] | inhibition at 100 µM [11] | inhibition at 0.001 µM [12] | Ki [14] | Activity [13]
CC(C)Nc1nnc(SCC(=O)N(Cc2cccc([N+](=O)[O-])c2)c2ccc(F)cc2)s1 | 46% | 92.5% | 43% | 86.1% | 23.9% | 6.87% | 1070 nM | 36% | 28.5% | 10.8% | 89.1% | 13.6% |  | 
O=C(CSc1nnc(Nc2ccccc2)s1)N(Cc1cccc([N+](=O)[O-])c1)c1ccc(F)cc1 |  | 89.5% |  |  |  |  |  | 43.1% | 20.7% |  | 41.4% |  |  | 
Cc1ccc(Nc2nnc(SCC(=O)N(Cc3cccc([N+](=O)[O-])c3)c3ccc(F)cc3)s2)cc1 |  | 87.6% |  |  |  |  |  | 37.9% | 26.5% |  | 42.7% |  |  | 
C#CCN(C)CCCOc1ccc(Cl)cc1Cl [CLORGILINE] | 79.1% | 96.4% | 63.9% | 88.5% | 35.3% | 11.3% |  |  |  | 17% | 92.1% | 21.7% |  | 88.315%
O=C(NCCN1CCOCC1)c1ccc(Cl)cc1 [MOCLOBEMIDE] | 35.8% | 95.3% | 24.5% | 62.4% | 19.6% | 7.25% |  |  |  | 12.8% | 83.1% | 15.4% |  | 31.253%

Further lines, with some results ahead:

inhibition at 1 µM [1] | inhibition at 1000 µM [2] | inhibition at 0.1 µM [3] | inhibition at 10 µM [4] | inhibition at 0.01 µM [5] | inhibition at 10 pM [6] | IC50 [7] | inhibition at 1000 µM [8] | inhibition at 100 µM [9] | inhibition at 0.0001 µM [10] | inhibition at 100 µM [11] | inhibition at 0.001 µM [12] | Ki [14] | SMILES | Activity [13]
61.9% | 93.6% | 42.1% | 74.1% | 30.3% | 10.3% | 336 nM | 41.3% | 22.4% | 14.2% | 89.5% | 21% |  | CCNc1nnc(SCC(=O)N(Cc2cccc([N+](=O)[O-])c2)c2ccc(F)cc2)s1 | 
62.3% | 95% | 45.1% | 78.3% | 25.1% | 8.5% | 241 nM | 42.7% | 26.8% | 12% | 91.1% | 20.5% |  | CCCNc1nnc(SCC(=O)N(Cc2cccc([N+](=O)[O-])c2)c2ccc(F)cc2)s1 | 
47.3% | 90.5% | 33.6% | 76% | 30% | 6.94% | 1170 nM | 40.6% | 34.3% | 11.1% | 82.3% | 19.7% |  | CCCCNc1nnc(SCC(=O)N(Cc2cccc([N+](=O)[O-])c2)c2ccc(F)cc2)s1 | 
56.5% | 92% | 43.2% | 75.2% | 32.7% | 10.2% | 502 nM | 38.1% | 29.2% | 13.5% | 86.4% | 20.5% |  | C=CCNc1nnc(SCC(=O)N(Cc2cccc([N+](=O)[O-])c2)c2ccc(F)cc2)s1 | 
43.2% | 93.5% | 31.8% | 72.6% | 25.5% | 6.36% | 1790 nM | 36% | 24.2% | 12.6% | 84.3% | 17.3% |  | CC(C)CNc1nnc(SCC(=O)N(Cc2cccc([N+](=O)[O-])c2)c2ccc(F)cc2)s1 | 
72.7% | 94.1% | 61.1% | 80.6% | 34.7% | 13.5% | 60 nM | 38.6% | 25.7% | 20.1% | 91.5% | 26.9% | 33 nM | COCCNc1nnc(SCC(=O)N(Cc2cccc([N+](=O)[O-])c2)c2ccc(F)cc2)s1 | 25.956%
